According to ChEMBL document CHEMBL2069268, “Opioid activity of spinally selective analogues of N-naphthoyl-β-naltrexamine in HEK-293 cells and mice” (J Med Chem, 2012):
The source made the active and inactive calls.

Assays:
[1] = target: Delta-type opioid receptor (Homo sapiens) (UniProt P41143); test: Agonist activity at human delta opioid receptor expressed in HEK cells assessed as induction of intracellular calcium release by FLIPR assay; assay type: functional, cell-based; details: HEK293
Outline: (§1)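 HEK-293 cells stably carrying chimeric Δ6-Gαqi4-myr (zeocin selection, DMEM+10% FBS, 37 °C, 10% CO2) transiently transfected with opioid receptor DNA (200 ng/20,000 cells); seeded 24 h later; day 3 loaded with Ca2+ dye 60 min at 37 °C. After 30 s equilibration, ligand added over a concentration range; fluorescence read; ΔRFU (max−min) per concentration fitted by nonlinear regression; peak effect recorded; ≥3 independent runs, 4 internal replicates.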

Mus musculus [2] = test: Toxicity in intrathecally dosed ICR-CD1 mouse assessed as dose tolerance after 24 hrs; assay type: organism-based; details: in vivo, icv_or_intrathecal
Outline: (§2)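 Acute 24 h tolerance in male ICR-CD1 mice by i.c.v. or i.t. route: highest (ED80–90) dose of the day-1 dose-response curve repeated on the same mice 24 h later; tail-flick %MPE compared between days; no significant difference taken as not tolerant.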

Mus musculus [3] = test: Antinociceptive effect in intracerebroventricular dosed ICR-CD1 mouse by tail flick test; assay type: functional
Outline: (§3)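 Male ICR-CD1 mice (17–25 g), conscious, given compound i.c.v. in 5 μl (stock in 10% DMSO, diluted to ≤1% DMSO). Radiant-heat tail-flick latency, 10 s cutoff; %MPE = (test−control)/(10−control)×100. Peak time from time course at 10, 20, 30, 60 min. ≥3 groups of 8–10 mice per dose-response curve, each mouse used once; ED50 with 95% CI by nonlinear regression.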

[4] = target: Opioid receptors; mu & kappa (Homo sapiens) (UniProt P41145+P35372); test: Agonist activity at human mu-kappa opioid receptor expressed in HEK cells assessed as induction of intracellular calcium release by FLIPR assay; assay type: functional, cell-based; details: HEK293; outline: as §1
[5] = target: Opioid receptors; mu & delta (Homo sapiens) (UniProt P41143+P35372); test: Agonist activity at human mu-delta opioid receptor expressed in HEK cells assessed as induction of intracellular calcium release by FLIPR assay; assay type: functional, cell-based; details: HEK293; outline: as §1
Mus musculus [6] = test: Antinociceptive effect in intrathecally dosed ICR-CD1 mouse assessed as peak time effect by tail flick test; assay type: functional
Outline: (§4)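 Male ICR-CD1 mice (17–25 g), conscious, dosed intrathecally in 5 μl (10% DMSO stock diluted to ≤1% DMSO). Radiant-heat tail-flick; %MPE = (test−control)/(10−control)×100 with 10 s cutoff. Peak antinociception located by time course at 10, 20, 30, 60 min. ≥3 groups of 8–10 mice per curve, mice used once; ED50 with 95% CI by nonlinear regression.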

Mus musculus [7] = test: Antinociceptive effect in intrathecally dosed ICR-CD1 mouse by tail flick test; assay type: functional; outline: as §4
[8] = target: Opioid receptors; delta & kappa (Homo sapiens) (UniProt P41145+P41143); test: Agonist activity at human delta-kappa opioid receptor expressed in HEK cells assessed as induction of intracellular calcium release by FLIPR assay; assay type: functional, cell-based; details: HEK293; outline: as §1
Mus musculus [9] = test: Toxicity in intracerebroventricular dosed ICR-CD1 mouse assessed as dose tolerance after 24 hrs; assay type: organism-based; details: in vivo, icv_or_intrathecal; outline: as §2
Mus musculus [10] = test: Antinociceptive effect in intracerebroventricular dosed ICR-CD1 mouse assessed as peak time effect by tail flick test; assay type: functional; outline: as §3
Mus musculus [11] = test: Antinociceptive effect in intrathecally dosed wild type ICR-CD1 mouse after 20 mins in presence of NTI; assay type: functional
Outline: (§5)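 Wild-type male ICR-CD1 mice dosed intrathecally in 5 μl (≤1% DMSO) with antagonist timed to peak with agonist: NTI 5 nmol/mouse or nor-BNI 2.5 nmol/mouse, each 20 min peak time.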

Mus musculus [12] = test: Antinociceptive effect in intrathecally dosed MOR-KO mouse; assay type: functional, organism-based
Outline: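 MOR-KO mice, 13–15 weeks old, equal males and females, eight per group, given compound intrathecally in 5 μl (≤1% DMSO); antinociception scored by radiant-heat tail-flick as %MPE with 10 s cutoff.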

Mus musculus [13] = test: Antinociceptive effect in intrathecally dosed wild type ICR-CD1 mouse after 20 mins in presence of nor-BNI; assay type: functional; outline: as §5

Chain of Opioid receptors; mu & kappa (Homo sapiens) (P35372 whole entry, looked up): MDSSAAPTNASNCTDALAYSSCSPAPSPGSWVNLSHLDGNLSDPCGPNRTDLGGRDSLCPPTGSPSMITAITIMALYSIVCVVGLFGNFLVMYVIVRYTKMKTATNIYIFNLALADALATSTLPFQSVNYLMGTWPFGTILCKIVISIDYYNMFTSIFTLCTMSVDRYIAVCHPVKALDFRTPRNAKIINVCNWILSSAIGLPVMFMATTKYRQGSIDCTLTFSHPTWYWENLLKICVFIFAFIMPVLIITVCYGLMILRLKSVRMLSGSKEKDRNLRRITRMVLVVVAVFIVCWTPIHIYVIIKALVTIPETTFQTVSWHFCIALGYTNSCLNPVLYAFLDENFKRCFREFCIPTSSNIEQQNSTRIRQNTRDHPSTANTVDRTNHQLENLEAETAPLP
Chain of Opioid receptors; mu & kappa (Homo sapiens) (P41145 whole entry, looked up): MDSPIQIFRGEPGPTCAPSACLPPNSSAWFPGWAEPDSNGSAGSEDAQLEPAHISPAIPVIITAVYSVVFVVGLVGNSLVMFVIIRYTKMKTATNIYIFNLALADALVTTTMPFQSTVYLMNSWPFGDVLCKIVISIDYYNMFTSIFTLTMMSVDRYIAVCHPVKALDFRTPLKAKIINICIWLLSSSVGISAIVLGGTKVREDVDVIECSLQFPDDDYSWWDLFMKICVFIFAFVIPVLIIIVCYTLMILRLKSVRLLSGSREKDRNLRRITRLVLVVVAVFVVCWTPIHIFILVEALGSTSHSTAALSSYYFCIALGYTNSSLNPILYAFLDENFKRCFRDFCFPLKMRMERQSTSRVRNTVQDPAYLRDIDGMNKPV
Chain of Delta-type opioid receptor (Homo sapiens) (P41143 whole entry): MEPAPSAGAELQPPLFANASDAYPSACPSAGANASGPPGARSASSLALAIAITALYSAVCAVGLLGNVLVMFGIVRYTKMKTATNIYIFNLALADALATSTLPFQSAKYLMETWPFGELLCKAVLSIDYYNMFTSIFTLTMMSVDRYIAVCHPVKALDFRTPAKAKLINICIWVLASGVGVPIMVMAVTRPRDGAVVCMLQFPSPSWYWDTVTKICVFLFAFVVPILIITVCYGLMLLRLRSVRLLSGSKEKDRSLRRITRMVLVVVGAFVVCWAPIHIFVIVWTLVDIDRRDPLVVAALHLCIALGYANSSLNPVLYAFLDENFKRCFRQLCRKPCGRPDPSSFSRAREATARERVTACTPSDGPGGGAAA
Chain of Opioid receptors; mu & delta (Homo sapiens) (P35372 whole entry, looked up): as the sequence (P35372 whole entry, looked up) above
Chain of Opioid receptors; mu & delta (Homo sapiens) (P41143 whole entry, looked up): as the sequence (P41143 whole entry) above
Chain of Opioid receptors; delta & kappa (Homo sapiens) (P41143 whole entry, looked up): as the sequence (P41143 whole entry) above
Chain of Opioid receptors; delta & kappa (Homo sapiens) (P41145 whole entry, looked up): as the sequence (P41145 whole entry, looked up) above

Row | Structure (SMILES) | Activity [1] | Activity (Mus musculus [2]) | ED50 (Mus musculus [3]) [pmol] | Activity [4] | Activity [5] | Time (Mus musculus [6]) [min] | ED50 (Mus musculus [7]) [pmol] | MPE (Mus musculus [3]) | MPE (Mus musculus [7]) | Activity [8] | Activity (Mus musculus [9]) | Time (Mus musculus [10]) [min] | ED50 (Mus musculus [11]) [nmol] | Activity (Mus musculus [12]) | ED50 (Mus musculus [13]) [nmol]
1 | O=C(N[C@@H]1CC[C@@]2(O)[C@H]3Cc4ccc(O)c5c4[C@@]2(CCN3CC2CC2)[C@H]1O5)c1cnc2ccccc2n1 | inactive | Non-toxic | 757.2 | Active | Active | 5 | 50.8 | – | – | – | – | – | – | – | –
2 | O=C(N[C@@H]1CC[C@@]2(O)[C@H]3Cc4ccc(O)c5c4[C@@]2(CCN3CC2CC2)[C@H]1O5)c1cccc2ncccc12 | inactive | – | – | – | – | – | – | <=60% | <=60% | – | – | – | – | – | –
3 | O=C(N[C@@H]1CC[C@@]2(O)[C@H]3Cc4ccc(O)c5c4[C@@]2(CCN3CC2CC2)[C@H]1O5)c1cccc2ccccc12 | – | – | – | Active | – | – | 20.9 | <=60% | – | Active | Toxic | – | – | – | –
4 | COc1cc2ccccc2cc1C(=O)N[C@@H]1CC[C@@]2(O)[C@H]3Cc4ccc(O)c5c4[C@@]2(CCN3CC2CC2)[C@H]1O5 | Active | Non-toxic | 312.4 | – | – | 5 | 115.1 | – | – | – | Toxic | – | – | – | –
5 | COc1ccc2cc(C(=O)N[C@@H]3CC[C@@]4(O)[C@H]5Cc6ccc(O)c7c6[C@@]4(CCN5CC4CC4)[C@H]3O7)ccc2c1 | – | – | – | – | – | 5 | – | <=60% | <=60% | – | – | 10 | – | – | –
6 | Cl.O=C(N[C@@H]1CC[C@@]2(O)[C@H]3Cc4ccc(O)c5c4[C@@]2(CCN3CC2CC2)[C@H]1O5)c1ccc2ccccc2c1 | – | Non-toxic | 2060 | Active | – | 5 | 18.7 | – | – | – | Toxic | 20 | – | – | –
7 | O=C(N[C@@H]1CC[C@@]2(O)[C@H]3Cc4ccc(O)c5c4[C@@]2(CCN3CC2CC2)[C@H]1O5)c1nccc2ccccc12 | inactive | Non-toxic | 2070 | Active | Active | 20 | 1408 | – | – | – | – | 10 | – | – | –
8 | CN(C(=O)c1ccc2ccccc2c1)[C@@H]1CC[C@@]2(O)[C@H]3Cc4ccc(O)c5c4[C@@]2(CCN3CC2CC2)[C@H]1O5 | Active | – | – | inactive | – | – | – | <=60% | <=60% | – | – | – | – | – | –
9 | O=C(N[C@H]1CC[C@@]2(O)[C@H]3Cc4ccc(O)c5c4[C@@]2(CCN3CC2CC2)[C@H]1O5)c1ccc2ccccc2c1 | – | – | – | inactive | – | – | – | <=60% | <=60% | – | – | – | – | – | –
10 | O=C(N[C@@H]1CC[C@@]2(O)[C@H]3Cc4ccc(O)c5c4[C@@]2(CCN3CC2CC2)[C@H]1O5)c1ccc2cc(F)ccc2c1 | Active | Non-toxic | – | – | – | 20 | 81.1 | <=60% | – | – | – | – | 5 | inactive | 2.5
